From ChEMBL document CHEMBL1153609, “Synthesis and cytotoxic activity of alpha-santonin derivatives” (Eur J Med Chem, 2009)

What was measured:
HCT-8 = test: Cytotoxicity against human HCT8 cells after 72 hrs by MTT assay; type: functional, cell-based; details: HCT-8, 72 h
In short: (§1)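 Cells kept in RPMI-1640 with 10% FBS, 2 mM glutamine, penicillin/streptomycin, at 37 °C under 5% CO2. Seeded at 10^5 cells/well (adherent) or 0.5×10^5 cells/well (suspension). After 24 h, compounds in DMSO (0.09–25 μg/mL) added for 72 h; doxorubicin positive control. Medium then replaced with 0.5 mg/mL MTT for 3 h, formazan dissolved in DMSO, absorbance read at 595 nm as % of control; IC50 derived.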

HL-60 = test: Cytotoxicity against human HL60 cells after 72 hrs by MTT assay; type: functional, cell-based; details: HL-60, 72 h; in short: as §1
A549 = test: Cytotoxicity against human A549 cells after 72 hrs by MTT assay; type: functional, cell-based; details: A549, 72 h; in short: as §1
SF-295 = test: Cytotoxicity against human SF295 cells after 72 hrs by MTT assay; type: functional, cell-based; details: SF-295, 72 h; in short: as §1
UACC-257 = test: Cytotoxicity against human UACC257 cells after 72 hrs by MTT assay; type: functional, cell-based; details: UACC-257, 72 h; in short: as §1
OVCAR-8 = test: Cytotoxicity against human OVCAR8 cells after 72 hrs by MTT assay; type: functional, cell-based; details: OVCAR-8, 72 h; in short: as §1
A704 = test: Cytotoxicity against human A704 cells after 72 hrs by MTT assay; type: functional, cell-based; details: A704, 72 h; in short: as §1
MDA-MB-435 = test: Cytotoxicity against human MDA-MB-435 cells after 72 hrs by MTT assay; type: functional, cell-based; details: MDA-MB-435, 72 h; in short: as §1
PC-3 = test: Cytotoxicity against human PC3 cells after 72 hrs by MTT assay; type: functional, cell-based; details: PC-3, 72 h; in short: as §1
PBMC = test: Cytotoxicity against human PBMC cells after 72 hrs by alamar blue assay; type: cell-based
In short: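 PBMC came from heparinized blood of healthy non-smoking donors and were isolated by Ficoll-Hypaque density gradient. Cultured in RPMI-1640 with 20% FBS, glutamine and antibiotics, with 2% phytohemagglutinin. Plated at 3×10^5 cells/well; after 24 h, compounds in DMSO (0.09–25 μg/mL) added for 72 h; doxorubicin positive control. Resazurin added 24 h before end; absorbance read at 570 and 595 nm as % of control.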

Row | Structure (SMILES) | IC50 (HCT-8) [µM] | IC50 (HL-60) [µM] | IC50 (A549) [µM] | IC50 (SF-295) [µM] | IC50 (UACC-257) [µM] | IC50 (OVCAR-8) [µM] | IC50 (A704) [µM] | IC50 (MDA-MB-435) [µM] | IC50 (PC-3) [µM] | IC50 (PBMC) [µM]
1 | CC1=C2[C@H]3OC(=O)[C@@H](C)[C@@H]3CC[C@@](C)(O)[C@@H]2CC1=O | > 100 | > 100 | > 100 | > 100 | > 100 | > 100 | > 100 | > 100 | > 100 | –
2 | CC1=C2[C@H]3OC(=O)[C@](C)([Se]c4ccccc4)[C@@H]3CC[C@@]2(C)C=CC1=O | > 100 | > 100 | > 100 | > 100 | > 100 | > 100 | > 100 | > 100 | > 100 | –
3 | CC(=O)O[C@]1(C)CC[C@H]2[C@H](C)C(=O)O[C@@H]2C2=C(C)C(=O)C[C@H]21 | > 100 | > 100 | > 100 | > 100 | > 100 | > 100 | > 100 | > 100 | > 100 | –
4 | C=C1C(=O)O[C@@H]2C3=C(C)C(=O)C=C[C@]3(C)CC[C@@H]12 | 2.92 | 1.14 | 13.4 | 2.7 | 6.05 | 6.94 | 10.1 | 6.74 | 13 | 3.23
5 | C=C1C(=O)O[C@@H]2C3=C(C)C(=O)C[C@H]3[C@](C)(OC(C)=O)CC[C@@H]12 | 0.36 | 1.6 | 10.2 | 3.06 | 7.76 | 8.67 | 9.24 | 8.84 | 14.4 | 13.5
6 | CC1=C2[C@H]3OC(=O)[C@@H](C)[C@@H]3CC[C@@](C)(O)[C@@H]2C[C@@H]1O | > 100 | > 100 | > 100 | > 100 | > 100 | > 100 | > 100 | > 100 | > 100 | –
7 | CC(=O)O[C@]1(C)CC[C@H]2[C@H](C)C(=O)O[C@@H]2C2=C(C)[C@@H](O)C[C@H]21 | > 100 | > 100 | > 100 | > 100 | > 100 | > 100 | > 100 | > 100 | > 100 | –
8 | C=C1C(=O)O[C@H]2[C@H]1CC[C@]1(C)C3(C)C(=O)C=CC231 (some centres not stated) | 1.96 | 2.3 | 14.5 | 2.15 | 4.87 | 3.88 | 3.61 | 4.57 | 5.07 | 13.4
9 | COc1cccc2c1C(=O)c1c(O)c3c(c(O)c1C2=O)C[C@@](O)(C(=O)CO)C[C@@H]3O[C@H]1C[C@H](N)[C@H](O)[C@H](C)O1 [DOXORUBICIN] | 0.02 | 0.04 | 0.72 | 0.48 | 0.6 | 0.51 | 2 | 0.96 | 1.32 | 1.77
10 | CC(C)=C1CC[C@H]2[C@H](C)C(=O)O[C@@H]2/C1=C\CC(=O)O [ISOFOTOSANTONIC ACID] | > 100 | > 100 | > 100 | > 100 | > 100 | > 100 | > 100 | > 100 | > 100 | –
11 | C[C@@H]1C(=O)O[C@H]2[C@H]1CC[C@]1(C)C3(C)C(=O)C=CC231 (some centres not stated) [LUMISANTONIN] | 59.2 | 80.2 | 69.4 | 68.8 | > 100 | 49.8 | 85.4 | 91.5 | 66.5 | –
12 | CC1=C2[C@H]3OC(=O)[C@@H](C)[C@@H]3CC[C@@]2(C)C=CC1=O [SANTONIN] | > 100 | > 100 | > 100 | > 100 | > 100 | > 100 | > 100 | > 100 | > 100 | –
